Experimental data from ChEMBL document CHEMBL1156231, “Alkylation of a human telomere sequence by heterotrimeric chlorambucil PI polyamide conjugates” (Bioorg Med Chem, 2010).
Active and inactive are the calls of the source. The rule behind the calls is not given here.

Columns and labels:
[1] = tested on: Nucleic Acid; assay: Binding affinity to human telomeric DNA expressed in Escherichia coli DH5alpha assessed as alkylation of G rich 5^-GGTTAGGGTTA-3^ strand at 50 to 200 nM after 24 hrs by PAGE
In short: (§1)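 5'-Texas Red-labelled telomere-containing DNA fragment (insert cloned and propagated in E. coli DH5a, PCR-amplified, purified), alkylated with conjugate at various concentrations in 5 mM sodium phosphate buffer pH 7.0, 10% DMF, room temperature, 24 h. Reaction stopped with calf thymus DNA and heating 95 °C, 5 min. Alkylation sites read by high-resolution denaturing polyacrylamide gel electrophoresis.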

[2] = tested on: Nucleic Acid; assay: Binding affinity to human telomeric DNA expressed in Escherichia coli DH5alpha assessed as alkylation of complementary C rich site at 50 to 200 nM after 24 hrs by PAGE analysis; in short: as §1
[3] = tested on: Nucleic Acid; assay: Binding affinity to human telomeric DNA expressed in Escherichia coli DH5alpha assessed as alkylation of G and C rich strand at 10 nM after 24 hrs by PAGE analysis; in short: as §1

CN(C)CCCNC(=O)c1nc(NC(=O)c2nc(NC(=O)c3nc(NC(=O)CCNC(=O)CCNC(=O)c4nc(NC(=O)c5nc(NC(=O)c6nc(NC(=O)CCCc7ccc(N(CCCl)CCCl)cc7)cn6C)cn5C)cn4C)cn3C)cn2C)cn1C
Activity [1]: inactive | Activity [2]: Active | Activity [3]: Active
